Calls of active or inactive are those of the source. The calls are words filed in the database; no cut-off is given here.
Key:
HCT-8 = test: Inhibition of human colon tumor (HCT-8) cell growth in culture; type: functional, cell-based
Summary of the method: (§1)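 IC50 is the drug concentration, in nM, that inhibits growth of the cultured cell line by 50%.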

[1] = Lipophilicity index (Rm) (HPLC); type: physicochemical
P388 [2] = test: (§2) Percentage increase in life span of tumor bearing animals compared to non treated, tumor-bearing controls when treated at the optimal dose of 100 mg/kg/day intraperitoneally; type: functional; conditions: Mus musculus, P388, ip; route intraperitoneal
[3] = test system: Lewis lung carcinoma cell line; test: as §2; type: functional; conditions: Mus musculus, ip, route intraperitoneal
[4] = Selectivity ratio of IC50 of HCT to IC50 of L1210 cell lines; type: functional
L1210 = test: Inhibition murine leukemia L1210 cell growth in culture; type: functional, cell-based; conditions: Mus musculus; summary of the method: as §1
[5] = Base strength is expressed as pKa, determined in water at 25 degrees Centigrade by spectrophotometric method.; type: physicochemical
P388 [6] = test: Percentage increase in life span of tumor bearing animals compared to non treated, tumor-bearing controls when treated at the optimal dose of 66 mg/kg/day intraperitoneally; type: functional; conditions: Mus musculus, P388, ip; route intraperitoneal
P388 [7] = test: Percentage increase in life span of tumor bearing animals compared to non treated, tumor-bearing controls when treated at the optimal dose of 225 mg/kg/day intraperitoneally; IA denotes inactive; type: functional, organism-based; conditions: Mus musculus
Summary of the method: (§3)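 Drug was given ip in 0.1 mL 30% v/v ethanol/water. For P388, 10^6 cells were inoculated ip and dosing was on days 1, 5 and 9, with >20% significant. For Lewis lung, 10^6 cells were inoculated iv and dosing was on days 5, 9 and 13, with >40% significant. The read-out is % lifespan increase over untreated controls.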

[8] = test system: Lewis lung carcinoma cell line; test: Percentage increase in life span of tumor bearing animals compared to non treated, tumor-bearing controls when treated at the optimal dose of 100 mg/kg/day intraperitoneally; IA denotes inactive; type: functional, organism-based; conditions: Mus musculus; summary of the method: as §3
P388 [9] = test: Percentage increase in life span of tumor bearing animals compared to non treated, tumor-bearing controls when treated at the optimal dose of 150 mg/kg/day intraperitoneally; IA denotes inactive; type: functional, organism-based; conditions: Mus musculus; summary of the method: as §3
P388 [10] = test: (§4) Percentage increase in life span of tumor bearing animals compared to non treated, tumor-bearing controls when treated at the optimal dose of 150 mg/kg/day intraperitoneally; type: functional; conditions: Mus musculus, P388, ip; route intraperitoneal
[11] = test system: Lewis lung carcinoma cell line; test: as §4; type: functional; conditions: Mus musculus, ip, route intraperitoneal
P388 [12] = test: Percentage increase in life span of tumor bearing animals compared to non treated, tumor-bearing controls when treated at the optimal dose of 30 mg/kg/day intraperitoneally; type: functional; conditions: Mus musculus, P388, ip; route intraperitoneal
P388 [13] = test: (§5) Percentage increase in life span of tumor bearing animals compared to non treated, tumor-bearing controls when treated at the optimal dose of 65 mg/kg/day intraperitoneally; type: functional; conditions: Mus musculus, P388, ip; route intraperitoneal
[14] = test system: Lewis lung carcinoma cell line; test: as §5; type: functional; conditions: Mus musculus, ip, route intraperitoneal
P388 [15] = test: Percentage increase in life span of tumor bearing animals compared to non treated, tumor-bearing controls when treated at the optimal dose of 100 mg/kg/day ip (P388); type: functional; conditions: Mus musculus, route intraperitoneal
[16] = test system: Lewis lung carcinoma cell line; test: Percentage increase in life span of tumor bearing animals compared to non treated, tumor-bearing controls when treated at the optimal dose of 150 mg/kg/day ip (LL); type: functional; conditions: Mus musculus
P388 [17] = test: Percentage increase in life span of tumor bearing animals compared to non treated, tumor-bearing controls when treated at the optimal dose of 225 mg/kg/day ip (P388); type: functional; conditions: Mus musculus, route intraperitoneal
P388 [18] = test: Percentage increase in life span of tumor (P388 cells) bearing animals compared to non treated, tumor-bearing controls when treated at the optimal dose of 45 mg/kg/day; IA denotes inactive; type: functional, organism-based; conditions: Mus musculus
[19] = test system: Lewis lung carcinoma cell line; test: Percentage increase in life span of tumor bearing animals compared to non treated, tumor-bearing controls when treated at the optimal dose of 45 mg/kg/day intraperitoneally; type: functional; conditions: Mus musculus, ip, route intraperitoneal
P388 [20] = test: Percentage increase in life span of compound-treated, tumor bearing animals compared to non treated, tumor-bearing controls when treated at the optimal dose of 150 mg/kg/day intraperitoneally; type: functional; conditions: Mus musculus, P388, ip; route intraperitoneal

Row | Compound | IC50 (HCT-8) [nM] | Rm [1] | ILS at 100 mg/kg/day (P388 [2]) [%] | Ratio [4] | IC50 (L1210) [nM] | pKa [5] | other results
1 | CN(C)CCNC(=O)c1ccc(Cl)c2cc3ccccc3nc12.Cl.Cl | 370 | 0.04 | 110 | 11.2 | 33 |  | ILS at 100 mg/kg/day [3]: 120%
2 | CN(C)CCNC(=O)c1cccc2cc3ccccc3nc12.Cl.Cl | 900 | -0.2 |  | 8.6 | 105 | 3.54 | ILS at 66 mg/kg/day (P388 [6]): 91%
3 | Cc1ccc2cc3ccccc3nc2c1C(=O)NCCN(C)C.Cl.Cl |  | -0.21 |  |  | 12700 |  | ILS (P388 [7]): inactive; ILS [8]: inactive
4 | CN(C)CCNC(=O)c1ccc2cc3ccccc3nc2c1.Cl.Cl |  | -0.53 |  |  | 8100 | 3.94 | ILS (P388 [9]): inactive
5 | COc1ccc2nc3c(C(=O)NCCN(C)C)cccc3cc2c1.Cl.Cl | 1700 | -0.22 |  | 2.7 | 640 | 3.54 | ILS at 150 mg/kg/day (P388 [10]): 91%; ILS at 150 mg/kg/day [11]: 46%
6 | COc1ccc(C(=O)NCCN(C)C)c2nc3ccccc3cc12.Cl.Cl | 115 | -0.13 |  | 13.1 | 8.8 | 3.81 | ILS at 30 mg/kg/day (P388 [12]): 205%
7 | CN(C)CCNC(=O)c1cccc2cc3c(Cl)cccc3nc12.Cl.Cl.Cl | 790 | 0.01 |  | 4.9 | 160 |  | ILS at 65 mg/kg/day (P388 [13]): 102%; ILS at 65 mg/kg/day [14]: 63%
8 | CN(C)CCCCCCNC(=O)c1cccc2cc3ccccc3nc12.Cl | 1960 | 0.28 |  | 3.6 | 550 |  | ILS at 100 mg/kg/day (P388 [15]): 32%; ILS [16]: inactive
9 | CN(C)CCCCCNC(=O)c1cccc2cc3ccccc3nc12.Cl | 1800 | 0.12 |  | 4 | 450 |  | ILS at 150 mg/kg/day ([16]; route intraperitoneal): 83%; ILS at 225 mg/kg/day (P388 [17]): 34%
10 | Cc1ccc(C(=O)NCCN(C)C)c2nc3ccccc3cc12.Cl.Cl | 400 | 0.1 | 71 | 10.8 | 37 |  | 
11 | Cc1c2ccccc2nc2c(C(=O)NCCN(C)C)cccc12.Cl.Cl | 160 | -0.33 |  | 1.1 | 150 | 4.34 | IA (P388 [18]): inactive
12 | Cc1cc(C(=O)NCCN(C)C)c2nc3ccccc3cc2c1.Cl.Cl | 657 | -0.04 | 120 | 5.1 | 130 |  | ILS at 150 mg/kg/day [11]: 33%
13 | COc1cccc2cc3cccc(C(=O)NCCN(C)C)c3nc12.Cl | 180 | -0.31 |  | 15 | 12 | 3.87 | ILS at 45 mg/kg/day [19]: 54%; ILS at 65 mg/kg/day (P388 [13]): 70%
14 | CN(C)CCNC(=O)c1cc(Cl)cc2cc3ccccc3nc12.Cl.Cl | 440 | 0.03 | 62 | 14.2 | 31 |  | ILS at 100 mg/kg/day [3]: 219%
15 | Cc1ccc2nc3c(C(=O)NCCN(C)C)cccc3cc2c1.Cl.Cl | 1240 | -0.05 | 68 | 6.2 | 200 |  | ILS at 150 mg/kg/day [11]: 85%
16 | Cc1cccc2nc3c(C(=O)NCCN(C)C)cccc3cc12.Cl.Cl.O.O | 980 | -0.12 |  | 7 | 140 |  | ILS at 150 mg/kg/day (P388 [20]): 61%; ILS at 150 mg/kg/day [11]: 60%

Source: ChEMBL document CHEMBL1123878, “Potential antitumor agents. 50. In vivo solid-tumor activity of derivatives of N-[2-(dimethylamino)ethyl]acridine-4-carboxamide” (J Med Chem, 1987)
